Diaph inh CS: inhibits diaphorase or chemically oxidizes, flagging diaphorase assay artifacts | diaphorase resazurin-to-resorufin fluorescence, NADH, 16 min; bacterial (C. kluyveri) enzyme, not human | inhibition, % at 20 µM | 190,000 tested, 0.69% active;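 active = primary screen inhibition at 20 µM above a set limit, cut at about 50% in these data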
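Assay system: diaphorase enzyme from Clostridium kluyveri. Quantity: enzyme working solution with 0.14 U/mL diaphorase. Schedule: reaction incubation of 16 min at room temperature. Technique: resorufin fluorescence, excitation 544 nm, emission 590 nm. Controls: No-NADH positive control and DMSO neutral control.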
FLuc inhib CS: inhibits firefly luciferase, flagging false hits in luciferase inhibition screens. ATPLite firefly luciferase biochemical luminescence, 10 min. inhibition, % at 10 µM. 200,000 tested, 1.5% active;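 active = inhibition above about 50% when tested at 10 µM, limit read from the data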
Target sequence (P08659 whole entry, looked up): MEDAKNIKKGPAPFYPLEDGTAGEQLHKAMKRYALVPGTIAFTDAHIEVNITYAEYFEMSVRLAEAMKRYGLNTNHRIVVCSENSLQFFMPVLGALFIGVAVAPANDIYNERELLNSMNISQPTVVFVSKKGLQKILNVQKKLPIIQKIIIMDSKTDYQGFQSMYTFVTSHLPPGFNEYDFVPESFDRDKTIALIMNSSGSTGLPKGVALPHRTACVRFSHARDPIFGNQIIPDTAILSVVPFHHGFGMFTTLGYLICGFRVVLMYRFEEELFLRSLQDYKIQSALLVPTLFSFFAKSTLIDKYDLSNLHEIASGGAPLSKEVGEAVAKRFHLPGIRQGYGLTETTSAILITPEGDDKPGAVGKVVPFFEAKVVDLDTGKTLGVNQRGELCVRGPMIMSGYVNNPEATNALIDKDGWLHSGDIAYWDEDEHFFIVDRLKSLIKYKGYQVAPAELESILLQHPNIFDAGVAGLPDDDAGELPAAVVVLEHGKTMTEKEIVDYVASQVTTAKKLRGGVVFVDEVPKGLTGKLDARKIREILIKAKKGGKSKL
Diaphorase act: diaphorase activation or chemical reduction counter-screen. Diaphorase/resazurin coupled assay, resorufin fluorescence, 16 min; hits give high values; 1 = vehicle wells, 0 = NADH-free wells. activation factor at 20 µM. 190,000 tested, 0.005% active;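 active = diaphorase activity raised at least twofold by the compound at 20 µM; inactive = activation factor below 2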
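System – purified diaphorase enzyme from Clostridium kluyveri · Input – enzyme 0.07 U/mL final · Also added – final NADH 0.114 mM, resazurin 0.1 mM · Measured by – fluorescence of resorufin, 544 nm excitation, 590 nm emission · Timing – 16 min enzyme reaction, ambient temperature · Measure – resorufin increase flagging diaphorase activators or reducers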
G6PDH CS: L. mesenteroides G6PDH inhibition counter-screen | inhibition, % at 5 µM | Purified L. mesenteroides G6PDH, diaphorase/resazurin coupled fluorescence, 45 min | 200,000 tested, 0.12% active; in the data active = inhibition above about 50%
FLuc act counter: affects firefly luciferase, flagging false hits in luciferase stimulation screens. P08659. activation factor at 10 µM. ATPlite luciferase biochemical, luminescence, 10 min; 0 = ATP-free wells, 1 = DMSO control. 200,000 tested, under 10 active. AID 1027;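 active = luciferase activation factor, scaled between plate controls, of at least 2 with compound at 10 µM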
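Material: Luciferase/luciferin reagent mix; Doses: test compounds dosed from 2 mM stocks in 100% DMSO; Schedule: 10 min incubation after luciferase reagent addition, room temperature; Measured by: luminescence from luciferase reaction; Read-out: luminescence gain marking luciferase activators.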
Numbers stand for hits; . = inactive; / = not tested or not shown. Most compounds without a hit are left out; they make up all but 2.3% or so of the library.

SMILES	Diaph inh CS	FLuc inhib CS	Diaphorase act	G6PDH CS	FLuc act counter
O=C(O)c1cccc(CN2C(=O)SC(Nc3cccc4ccccc34)C2=O)c1 (configuration not stated)	.	58	.	.	.
Cc1ccc(-c2cc(C(=O)n3cnc4ccccc43)c3ccccc3n2)cc1C	.	69	.	.	.
Cc1ccc(/C(N)=N/OC(=O)c2cccc(F)c2)cc1	.	61	.	.	.
COc1ccc2ccccc2c1C1CC(=O)N2CN(C3CCCCC3)CSC2=C1C#N (configuration not stated)	.	.	.	.	.
Cc1cnc(NC(=O)c2sc3ccccc3c2Cl)s1	.	93	.	.	.
Cc1cc(/C=C2/C(=N)N3C(=NC2=O)SN=C3S(C)(=O)=O)c(C)n1-c1ccc(F)cc1	.	70	.	.	.
Cc1cccc(N=Cc2cc3c(cc2[N+](=O)[O-])OCO3)c1	61	.	.	.	.
COc1ccc(N(CC(=O)Nc2ccccc2C(=O)O)S(=O)(=O)c2ccc(C)c([N+](=O)[O-])c2)cc1	.	.	.	.	.
CCc1nnc(NC(=O)c2sc3nc4c(cc3c2N)CCCCC4)s1	.	68	.	.	.
CC(=O)Nc1ccc(C(=O)N/N=C/c2cccnc2)cc1	.	.	.	.	.
Cc1cccc(/C(N)=N/OC(=O)c2cccnc2)c1	.	64	.	.	.
O=C(Nc1ccc(Cl)c(Cl)c1)Nc1cc(S(=O)(=O)N2CCOCC2)ccc1N1CCCC1	.	.	.	.	.
CCOC(=O)C1CCN(c2cc(=O)n(Cc3ccc(F)cc3)c(=O)[nH]2)CC1	.	.	.	.	.
Nc1ccc(C(=O)N/N=C/c2sc(N3CCOCC3)nc2-c2ccccc2)cc1	.	.	.	.	.
CCSC1=NCCN1C(=O)C(C)(C)Oc1ccc(Cl)cc1	.	.	.	.	.
Clc1cccc(Cl)c1CNc1ccc(N2CCCC2)cc1	76	.	.	.	.
O=C(Nc1ccccc1NC(=O)c1csnn1)c1csnn1	.	.	.	.	.
O=C1NC(=S)N/C1=C\c1ccc(N2CCOCC2)cc1	.	78	.	.	.
COc1ccccc1/C=N/NC(=O)c1csc(C)c1C	.	71	.	.	.
COc1ccc(C2CC(=O)N3CN(c4ccc(C)c(Cl)c4)CSC3=C2C#N)cc1 (configuration not stated)	50	.	.	.	.
O=C(CC(Nc1ccc(F)cc1)C(=O)O)c1ccccc1 (configuration not stated)	.	86.8	.	.	.
CC(C)(C)NC(=O)C1Cc2ccccc2CN1C(=O)Nc1cccc(Cl)c1 (configuration not stated)	.	.	.	.	.
C[C@@H]1O[C@@H](OC[C@H]2O[C@@H](Oc3c(-c4ccc(O)c(O)c4)oc4cc(O)cc(O)c4c3=O)[C@H](O)[C@@H](O)[C@@H]2O)[C@H](O)[C@H](O)[C@H]1O	71	.	.	.	.
O=C(N/N=C1\CCc2ccccc21)c1ccc(O)cc1	.	65.9	.	.	.
Cc1c(NC(=O)c2cc(-n3cnnc3)ccc2Cl)cccc1-c1nc2ccccc2s1	.	79	.	.	.
SMILES	Diaph inh CS	FLuc inhib CS	Diaphorase act	G6PDH CS	FLuc act counter
CC12CCC(C(=O)N(CC(O)CN3CCCCC3)C1=O)C2(C)C (configuration not stated)	.	.	.	.	.
Cc1nn(-c2ccccc2Cl)c(Cl)c1/C=N/Nc1cccc(C(=O)O)c1	.	90.5	.	.	.
C=CCn1c(N/N=C/c2ccc(O)cc2)nc2ccccc2c1=O	.	82	.	.	.
O=C(CSc1nnc(CCCN2C(=O)c3cccc4cccc(c34)C2=O)n1-c1ccccc1)NCCCO	.	.	.	.	.
O=C(CSc1nnc(CCCN2C(=O)c3cccc4cccc(c34)C2=O)n1-c1ccccc1)N1CCN(CCO)CC1	59	.	.	.	.
N#CC1(c2nc3ccccc3[nH]2)CC1c1ccc2c(c1)OCO2 (configuration not stated)	.	.	.	.	.
O=C(CC1Nc2ccccc2NC1=O)c1ccccc1 (configuration not stated)	.	54.3	.	.	.
Cc1ccc(C(=O)Nc2scc(-c3ccccc3)c2C(=O)O)o1	.	.	.	.	.
O=C(NCCO)Nc1ccc2nc(-c3ccco3)c(-c3ccco3)nc2c1	74	.	.	.	.
Cc1ccc2[nH]c(=O)c(C(c3nnnn3CC3CCCO3)N3CCOCC3)cc2c1 (configuration not stated)	.	.	.	.	.
CC(=O)Nc1ccc(/C=N/Nc2nc3ccccc3[nH]2)cc1	.	.	.	.	.
Cc1cc(Nc2ccccc2N2CCOCC2)n2ncnc2n1	.	.	.	.	.
COc1cccc2cc(C(=O)Nc3ccc(F)cc3)c(=Nc3ccc(C(=O)O)cc3)oc12	62	.	.	.	.
CC1=CCC2COC(c3ccc[n+](Cc4ccccc4)c3)C1C2 (configuration not stated)	.	.	.	.	.
CN(C)c1ccc(NC(=O)COC(=O)CCC(=O)c2ccc(F)cc2)cc1	.	51	.	.	.
COc1ccc(OC)c(C2CC(=O)N3CN(c4ccccc4)CSC3=C2C#N)c1 (configuration not stated)	.	.	.	.	.
CN=c1scc(-c2ccc(F)cc2)n1/N=C/c1ccc(O)c(O)c1	50	90	.	.	.
O=C(/C=C\c1ccccc1)Nc1nccs1	.	53	.	.	.
CC1CCCCC12NC(=O)N(CC(=O)Nc1ccc(N3CCOCC3)cc1)C2=O (configuration not stated)	.	.	.	.	.
COc1ccc(-c2cn3ccccc3n2)cc1OC	.	77	.	.	.
O=C(CCNc1n[nH]c(=O)[nH]c1=O)N/N=C\c1cccc(OCc2ccccc2)c1	.	.	.	.	.
c1c2c(cc3sc(N4CCOCC4)nc13)OCO2	.	56	.	.	.
N/C(=N\OC(=O)c1ccc(F)cc1)c1ccccc1	.	97.0	.	.	.
COc1ccc(NS(=O)(=O)c2cccc(-c3nnc4n3CCCCC4)c2)cc1	.	.	.	.	.
O=C(NCC(c1cccnc1)N1CCN(c2ccccc2F)CC1)c1cccc(Cl)c1 (configuration not stated)	.	.	.	.	.
SMILES	Diaph inh CS	FLuc inhib CS	Diaphorase act	G6PDH CS	FLuc act counter
O=C1NC(=S)S/C1=C/c1ccc(N2CCOCC2)o1	.	64	.	.	.
CCOC(=O)c1cnc(Nc2ccc(OCC)cc2)nc1C	.	.	.	.	.
COc1cc2[nH]c(=S)nc(NCC3CCCO3)c2cc1OC (configuration not stated)	.	.	.	.	.
CC1CCN(c2nc(-c3cccnc3)nc3scc(-c4ccccc4)c23)CC1	.	.	.	.	.
CCn1c(C)nc2cc(C(=O)N/N=C/c3ccccc3C)ccc21	.	53	.	.	.
N#C/C(=C\c1ccc(N2CCOCC2)c([N+](=O)[O-])c1)c1nc2ccccc2[nH]1	.	.	.	.	.
Clc1c(-c2ccccc2)nnn1-c1ccccc1	.	69.1	.	.	.
CNc1c([N+](=O)[O-])cnn1-c1cccc(Cl)n1	.	.	.	.	.
Cc1cc(O)c(C=O)c2c1C(=O)Oc1c(CO)c(O)c3c(c1O2)C(O)OC3=O (configuration not stated)	75	.	.	.	.

Compound activity as filed in PubChem BioAssay.
